Source: PubChem BioAssay (The Scripps Research Institute Molecular Screening Center)
TAAR1 ag – human TAAR1 agonism; CHO RD-HGA16 TAAR1, Fluo-8 calcium fluorescence; vehicle wells 0%, saturating PEA agonist 100%; activation, % at 3 µM; 0.99% of 360,000 active;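 active means activation above the mean activation of all test compounds in the run plus 3 SD, cut at about 38% in these data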
Target sequence (Q96RJ0 whole entry, looked up): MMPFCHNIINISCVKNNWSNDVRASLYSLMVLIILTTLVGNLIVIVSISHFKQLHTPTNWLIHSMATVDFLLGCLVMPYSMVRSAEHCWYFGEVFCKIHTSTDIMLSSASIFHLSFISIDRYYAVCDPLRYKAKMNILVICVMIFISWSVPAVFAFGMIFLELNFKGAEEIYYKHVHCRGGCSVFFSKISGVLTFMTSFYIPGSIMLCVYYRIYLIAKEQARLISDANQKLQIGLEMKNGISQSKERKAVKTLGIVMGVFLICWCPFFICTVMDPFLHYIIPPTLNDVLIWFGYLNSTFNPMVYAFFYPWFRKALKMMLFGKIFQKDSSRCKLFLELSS
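test system = CHO RD-HGA16 cells carrying human TAAR1 plus Gα16 | schedule = 17-24 h seeding, 75 min 37 °C dye, 30 min RT | compound dosing = 3 µM single concentration | control set = DMSO and PEA EC100 | replicates = n 1 | signal = Fluo-8 fluorescence, 5 s baseline then 140 s kinetic read | measure = percent activation vs PEA EC100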
TAAR1 antagonist – antagonists of human TAAR1 | inhibition, % at 3 µM | Q96RJ0 | CHO RD-HGA16 TAAR1, Fluo-8 calcium fluorescence, antagonist | 1.5% of 360,000 active;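 active means inhibition above a per-plate cutoff, the mean inhibition of test compounds on that plate plus 3 SD, cut at about 49% in these data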
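Test system – hTAAR1-expressing CHO RD-HGA16 cells, Gα16-coupled · Also added – β-PEA at EC80 concentration, post-compound challenge · Compound – 3 µM, single point · Incubation – dye loading 75 min at 37 °C, then 30 min room temperature · Measured by – Fluo-8 intracellular calcium dye fluorescence, real-time kinetic reads · Benchmarks – vehicle and agonist controls · Replicates – singlicate, one well per test compound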
V1aR counter – counter-screen for oxytocin receptor agonists: human V1a receptor agonists. CHO-V1R cells, Fluo-8 calcium fluorescence, agonist mode; 0% DMSO, 100% 3 nM vasopressin. 0.25% of 320,000 active. AID 2797. activation, % at 3 µM. P37288;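 active means activation above the mean activation of all tested compounds plus 3 SD, per screening run, cut at about 20% in these data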;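 further: signal is peak over basal fluorescence ratio across a 100 second FLIPR read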
OXTR agonist – agonists of human oxytocin receptor; P30559; CHO-OTR cells, Fluo-8 calcium fluorescence; normalized: DMSO 0%, oxytocin 100%; AID 2435; activation, % at 3 µM; 0.32% of 320,000 active;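 active means activation above the mean of all tested compounds plus 3 SD, cutoff set per screening run, cut at about 20% in these data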;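 further: peak over basal fluorescence ratio from a 100 s FLIPR kinetic read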
Target sequence (P30559 whole entry, looked up): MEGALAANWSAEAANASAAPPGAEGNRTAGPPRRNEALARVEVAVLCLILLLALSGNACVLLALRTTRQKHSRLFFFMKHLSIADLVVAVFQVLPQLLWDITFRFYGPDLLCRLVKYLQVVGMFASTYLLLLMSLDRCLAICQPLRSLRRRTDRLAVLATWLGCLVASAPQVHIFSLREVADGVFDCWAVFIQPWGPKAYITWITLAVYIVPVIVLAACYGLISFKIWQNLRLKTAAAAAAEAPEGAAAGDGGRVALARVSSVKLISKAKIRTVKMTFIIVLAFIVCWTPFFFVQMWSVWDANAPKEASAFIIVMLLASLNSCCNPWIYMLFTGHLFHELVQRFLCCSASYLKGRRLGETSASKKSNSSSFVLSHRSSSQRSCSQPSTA
OXTR potentiator – human OXTR potentiation; 0.061% of 320,000 active; P30559; CHO-OTR cells, Fluo-8 calcium fluorescence, potentiator mode; 0% = oxytocin EC15, 100% = EC100; activation, % at 3 µM;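 active means activation above that plate's cutoff, the mean activation of tested compounds plus 3 SD, cut at about 6.6% in these data, passing the limit was not always enough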
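Assay system: CHO cell line stably expressing human OTR. Reagent: EC15 oxytocin agonist. Dosing: single dose, 3.0 µM nominal final compound concentration. Timing: compound 6 min at room temperature before oxytocin, 100 s read. Signal: kinetic Fluo-8 calcium fluorescence. Controls: oxytocin EC15 low and EC100 high.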
OXTR pot cf – human OXTR potentiation, confirmation | CHO-OTR cells, Fluo-8 calcium fluorescence; scaled from low-dose to maximal oxytocin | 180 tested, under 10 active | activation, % at 3 µM | shares compounds with OXTR potentiator;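 active means mean percent activation over triplicates above a cutoff set from solvent-only control plates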;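 further: compounds tested in the presence of an EC15 dose of oxytocin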
TAAR1 ag confirm – human TAAR1 agonism, confirmed; AID 651783; 82% of 2,400 active; shares compounds with TAAR1 ag; CHO RD-HGA16 TAAR1, Fluo-8 calcium fluorescence; scaled: DMSO 0%, maximal phenethylamine 100%; activation, % at 3 µM;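 active means activation above a cutoff set at the run's mean compound activation plus 3 SD, cut at about 39% in these data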
Ga16 nonsel ag – nonselective agonist in parental cells, TAAR1 agonist counter-screen; AID 651787; CHO-Ga16 parental, Fluo-8 calcium fluorescence; normalized to maximal ATP response, DMSO zero; activation, % at 3 µM; shares compounds with TAAR1 ag; 50% of 2,400 active;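 active means activation above the run cutoff, the mean activation over all tested wells plus 3 SD, cut at about 12% in these data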
TAAR1 desens – TAAR1 response desensitization, agonist counter-screen; inhibition, % at 3 µM; CHO RD-HGA16 hTAAR1, Fluo-8 calcium, beta-PEA response inhibition; shares compounds with TAAR1 ag; AID 651951; 46% of 2,400 active;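 active means inhibition above the run cutoff, the mean inhibition of all test compounds plus 3 SD, cut at about 49% in these data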;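 further: beta-PEA stimulus applied at its EC80; loss of beta-PEA calcium signal after compound pretreatment read as receptor desensitization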
Ga16 antag count – nonselective Ga16 antagonism, counter-screen | shares compounds with TAAR1 ag | CHO-Ga16 ATP-induced calcium, Fluo-8 fluorescence | inhibition, % at 3 µM | 39% of 2,400 active;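 active means inhibition above the plate's mean compound inhibition plus 3 SD, computed per plate, cut at about 22% in these data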
Each line names hits and unclear results; the compound was inactive in the other large screens (follow-up assays come after a bar, where shown). Shown are actives, neighbours in structure and some others; about 2.3% of the full set was active somewhere.

O=C(Cn1ncc2ccccc21)N1CCc2ccccc21	OXTR potentiator 12.1 | OXTR pot cf inactive
Cc1cccc(C(=O)NNC(=O)C2CCN(C(=O)OC(C)(C)C)CC2)c1	none
Nc1ccn([C@@H]2O[C@H](CNC(=O)[C@@H](Cc3cccnc3)NC=O)[C@@H](O)[C@H]2O)c(=O)n1	none (no result: V1aR counter, OXTR agonist, OXTR potentiator)
S=c1[nH]nc(-c2ccncc2)n1/N=C/c1cn(-c2ccccc2)nc1-c1ccccc1	TAAR1 ag 81.8, OXTR potentiator 20.5 | OXTR pot cf 7.5 | TAAR1 ag confirm 76.4 | Ga16 nonsel ag 16.8 | TAAR1 desens 60.9 | Ga16 antag count inactive
COc1ccccc1-c1cccc2nccn12	none (no result: V1aR counter, OXTR agonist, OXTR potentiator)
COc1ccc(N2CCN(C(=O)C3CCN(S(=O)(=O)c4ccc5c(c4)oc(=O)n5C)CC3)CC2)cc1	OXTR potentiator 12.7 | OXTR pot cf inactive
Cc1[nH]c2ccccc2c1CN1CCc2ccccc2C1	none (no result: TAAR1 ag, TAAR1 antagonist) | Ga16 nonsel ag inactive | Ga16 antag count inactive
O=C1CCCC/C1=C/NCc1ccccc1	none
Cc1cccnc1Nc1ncnc(N)c1[N+](=O)[O-]	OXTR potentiator 10.9 | OXTR pot cf inactive
COc1ccc2c(c1)CCC/C2=N\Nc1nc(C(=O)NN)cs1	none
CC(=O)Oc1cc2cccc(OC(C)=O)c(=O)c2c(OC(C)=O)c1OC(C)=O	none (no result: TAAR1 ag, TAAR1 antagonist)
CCC(NS(=O)(=O)c1cccs1)c1ccc(C)cc1 (centres undefined)	none
Cc1ccc(C)c(NC(=O)CCN2C(=O)C3CC=CCC3C2=O)c1 (centres undefined)	OXTR potentiator 14.6 | OXTR pot cf inactive
COC(=O)c1cc(S(=O)(=O)N2CCCCC2C)c[nH]1 (centres undefined)	OXTR potentiator 11.0 | OXTR pot cf inactive
Cc1ccc(NC(=O)CN2C(=O)COc3ccc(S(=O)(=O)N4CCOCC4)cc32)cc1N(C)C	none
CC(C)c1onc(C(=O)NCCc2ccccc2)c1[N+](=O)[O-]	none (no result: TAAR1 ag, TAAR1 antagonist) | Ga16 nonsel ag inactive | Ga16 antag count inactive
Nc1ccc2c(c1)OCCOCCOCCOCCOCCO2	none
CCOC(=O)c1cnc2cc(-c3ccc(C)cc3)nn2c1-c1ccccc1	OXTR potentiator 14.1 | OXTR pot cf inactive
COc1cccc(NC(=O)CN(C)C(=O)c2cc(-c3ccccc3)nn2-c2ccccc2)c1	none
CCNC(=O)NC(=O)C(C)OC(=O)[C@H](C)NS(=O)(=O)c1c(C)c(C)cc(C)c1C (some centres undefined)	none
CC(C)NC(=O)Nc1cccc2c1O[C@H](CN(C)C(=O)Nc1ccccc1)[C@@H](C)CN([C@H](C)CO)C2=O	none
COc1ccccc1CC(=O)Nc1cccc(C(=O)Nc2nccs2)c1	none
COCCCNc1c2c(nc3nnnn13)CCCC2	OXTR potentiator 13.5 | OXTR pot cf inactive
O=C(CSc1ncnc2sc3c(c12)CCC3)NCC1CCCO1 (centres undefined)	OXTR potentiator 20.4 | OXTR pot cf inactive
CC(=O)c1c(C)[nH]c(C(=O)OCc2ccccc2)c1C	none
O=C(NC(=S)Nc1ccccc1N1CCCC1)c1ccc(-c2cccc([N+](=O)[O-])c2)o1	OXTR potentiator 10.8 | OXTR pot cf inactive
CC(C)(C)NC(=O)c1cc(C(C)(C)C)c(O)c(C(C)(C)C)c1	OXTR potentiator 10.4 | OXTR pot cf inactive
Cc1cc(SCC(=O)c2ccc(Cl)cc2)nc(=O)[nH]1	OXTR potentiator 12.4 | OXTR pot cf inactive
Oc1ccc(C=NCCc2ccccc2)cc1	none (no result: TAAR1 ag, TAAR1 antagonist) | Ga16 nonsel ag inactive | Ga16 antag count inactive
Cc1cccc(-c2nc(CS(=O)CC(=O)NCCc3ccccc3)c(C)o2)c1 (centres undefined)	none
COc1cc(/C=C2\SC(=S)N(NC(=O)c3cccnc3)C2=O)ccc1O	none
COc1cccc(C(=O)N[C@@H](Cc2cccnc2)C(=O)N2CCC[C@H]2C(=O)NCc2ccccc2)c1	none (no result: V1aR counter, OXTR agonist, OXTR potentiator)
O=C(Nc1ccc(F)cc1)C(c1cc2ccccc2o1)N1CCN(c2cccc(C(F)(F)F)n2)CC1 (centres undefined)	none (no result: V1aR counter, OXTR agonist, OXTR potentiator)
CCOc1ccc(-c2c(C(=O)N/N=C/c3ccc(Cl)cc3)nnn2-c2nonc2N)cc1	TAAR1 ag 106.8, OXTR potentiator 23.2 | OXTR pot cf 11.0 | TAAR1 ag confirm 113.1 | Ga16 nonsel ag 69.7 | TAAR1 desens inactive | Ga16 antag count inactive
O=C(COc1ncnc2ccc(Br)cc12)NC1CCCC1	OXTR potentiator 12.7 | OXTR pot cf inactive
Nc1ccc(Cl)c(S(=O)(=O)Nc2ccc(Cl)cc2)c1	none
NC(=O)CC(NC(=O)Cc1ccc(Cl)cc1)c1ccc(NCCc2ccccc2F)c([N+](=O)[O-])c1 (centres undefined)	none (no result: TAAR1 ag, TAAR1 antagonist) | Ga16 nonsel ag inactive | Ga16 antag count inactive
C/C=N\NC(=O)CNC(=O)CNC(=O)c1ccccc1	none
CN(Cc1nc2ccccc2c(=O)[nH]1)C(=O)c1ccc(S(=O)(=O)N2CCCC2)cc1	OXTR potentiator 12.9 | OXTR pot cf inactive
COc1ccc(NC(=O)/C(Cl)=C(/Cl)S(=O)Cc2ccccc2)cn1 (centres undefined)	TAAR1 ag 41.1, TAAR1 antagonist 73.8, OXTR potentiator 19.6 | OXTR pot cf inactive
CC1CCc2nn(CC(=O)NCc3ccco3)cc2C1 (centres undefined)	OXTR potentiator 12.6 | OXTR pot cf inactive
O=c1cc(CN2CCC(Cc3ccccc3)CC2)nc2sccn12	none
COc1ccc(OCC(=O)NNC(=O)c2cc3ccccc3o2)cc1	none
O=C(C(=O)N1CCC(CNS(=O)(=O)c2ccccc2OC(F)(F)F)CC1)c1cc2ccccc2o1	none (no result: V1aR counter, OXTR agonist, OXTR potentiator)
